In the RNAGym collection of RNA variant scans (doi:10.1002/anie.201605470) one finds self-cleavage data, which are given here for 48 variants.

B1: Osa-1-4 twister ribozyme (parent)
chain: CCGCCUAACACUGCCAAUGCCGGUCCCAAGCCCGGAUAAAAGUGGAGGGGGCGG

The variants in this data set derive from B1. Nature of the data set: self-cleavage, relative activity (ratio to wild type); higher = more cleavage; co-transcriptional. Put shortly: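 The 48 positions downstream of the cleavage site in a 54-nucleotide Oryza sativa twister ribozyme template were synthesised at 97 % wild-type base and 1 % of each other base. The template was transcribed in vitro at 37 °C for 2 h, with self-cleavage allowed during transcription. Reads with or without upstream sequence after deep sequencing marked cleavage status, and relative activity is fraction cleaved normalised to wild type.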
CCGCCUAACACUGCCAAUGUCGGUCCCAAGCCCGGAUAAAAGUGAAGGGGGCGG [C20U G45A]: the self-cleavage stood at 0.35.

Consider CCGCCUAACACUGCCAAUGUCGGUCCCAAGCCCGGAUAAAAGUGUAGGGGGCGG [C20U G45U], for which the self-cleavage was found to be 0.14. Regarding CCGCCUAACACUGCCAAUGUCGGUCCCAAGCCCGGAUAAAAGUGCAGGGGGCGG [C20U G45C], the self-cleavage worked out at 0.06. Consider CCGCCUAACACUGCCAAUGUCGGUCCCAAGCCCGGAUAAAAGGGGAGGGGGCGG [C20U U43G], for which the self-cleavage came to 0.68. The value for CCGCCUAACACUGCCAAUGUCGGUCCCAAGCCCGGAUAAAAGCGGAGGGGGCGG [C20U U43C] was 0.49; that for CCGCCUAACACUGCCAAUGUCGGUCCCAAGCCCGGAUAAAAGAGGAGGGGGCGG [C20U U43A] was 0.84; that for CCGCCUAACACUGCCAAUGCAGGUUCCAAGCCCGGAUAAAAGUGGAGGGGGCGG [C21A C25U] was 0.16. To CCGCCUAACACUGCCAAUGCAGGUGCCAAGCCCGGAUAAAAGUGGAGGGGGCGG [C21A C25G] belongs 0.07; to CCGCCUAACACUGCCAAUGCAGGUACCAAGCCCGGAUAAAAGUGGAGGGGGCGG [C21A C25A], 0.08; to CCGCCUAACACUGCCAAUGUCUGUCCCAAGCCCGGAUAAAAGUGGAGGGGGCGG [C20U G22U], 0.5.

For the variant CCGCCUAACACUGCCAAUGUCCGUCCCAAGCCCGGAUAAAAGUGGAGGGGGCGG [C20U G22C], the self-cleavage amounted to 0.06. On to CCGCCUAACACUGCCAAUGUCAGUCCCAAGCCCGGAUAAAAGUGGAGGGGGCGG [C20U G22A], for which the self-cleavage amounted to 0.6. With CCGCCUAACACUGCCAAUGUCGGUCCCAAGCCCGGAUAAAACUGGAGGGGGCGG [C20U G42C], the self-cleavage was found to be 0.22. Turning to CCGCCUAACACUGCCAAUGUCGGUCCCAAGCCCGGAUAAAAAUGGAGGGGGCGG [C20U G42A], the self-cleavage stood at 0.62. On to CCGCCUAACACUGCCAAUGUCGGUCCCAAGCCCGGAUAAAAUUGGAGGGGGCGG [C20U G42U], for which the self-cleavage was found to be 0.1.

In the case of CCGCCUAACACUGCCAAUGCAGGUCCCAAGCCCGGAUAAAAGUGGAGGGGGGGG [C21A C52G], the self-cleavage came to 0.54. With CCGCCUAACACUGCCAAUGCAGGUCCCAAGCCCGGAUAAAAGUGGAGGGGGUGG [C21A C52U], the self-cleavage was 0.86. CCGCCUAACACUGCCAAUGCAGGUCCCAAGCCCGGAUAAAAGUGGAGGGGGAGG [C21A C52A]: the self-cleavage turned out to be 0.31.

Consider CCGCCUAACACUCCCAAUGCAGGUCCCAAGCCCGGAUAAAAGUGGAGGGGGCGG [C21A G13C], for which the self-cleavage was 0.03.

In the case of CCGCCUAACACUUCCAAUGCAGGUCCCAAGCCCGGAUAAAAGUGGAGGGGGCGG [C21A G13U], the self-cleavage is 0.04.

Turning to CCGCCUAACACUACCAAUGCAGGUCCCAAGCCCGGAUAAAAGUGGAGGGGGCGG [C21A G13A], the self-cleavage was determined as 0.07. As to CCGCCUAACACUGCCAAUGUCGGUCCCAAGCCCGCAUAAAAGUGGAGGGGGCGG [C20U G35C], the self-cleavage is 0.93. As for CCGCCUAACACUGCCAAUGUCGGUCCCAAGCCCGUAUAAAAGUGGAGGGGGCGG [C20U G35U], the self-cleavage came to 1.

For CCGCCUAACACUGCCAAUGUCGGUCCCAAGCCCGAAUAAAAGUGGAGGGGGCGG [C20U G35A], the self-cleavage was found to be 1. Regarding CCGCCUAACACUGCCAAUACAGGUCCCAAGCCCGGAUAAAAGUGGAGGGGGCGG [C21A G19A], the self-cleavage came to 0.4. CCGCCUAACACUGCCAAUCCAGGUCCCAAGCCCGGAUAAAAGUGGAGGGGGCGG [C21A G19C]: the self-cleavage came to 0.03. On to CCGCCUAACACUGCCAAUUCAGGUCCCAAGCCCGGAUAAAAGUGGAGGGGGCGG [C21A G19U], for which the self-cleavage was 0.07.

As for CCGCCUAACACUGCCAAUGCAGGUCGCAAGCCCGGAUAAAAGUGGAGGGGGCGG [C21A C26G], the self-cleavage worked out at 0.09. On to CCGCCUAACACUGCCAAUGCAGGUCACAAGCCCGGAUAAAAGUGGAGGGGGCGG [C21A C26A], for which the self-cleavage came to 0.05. As to CCGCCUAACACUGCCAAUGCAGGUCUCAAGCCCGGAUAAAAGUGGAGGGGGCGG [C21A C26U], the self-cleavage is 0.2.

Consider CCGCCUAACACUGCCAAUGCAGGUCCCAAGGCCGGAUAAAAGUGGAGGGGGCGG [C21A C31G], for which the self-cleavage turned out to be 0.07. CCGCCUAACACUGCCAAUGCAGGUCCCAAGACCGGAUAAAAGUGGAGGGGGCGG [C21A C31A]: the self-cleavage is 0.04. In the case of CCGCCUAACACUGCCAAUGCAGGUCCCAAGUCCGGAUAAAAGUGGAGGGGGCGG [C21A C31U], the self-cleavage is 0.21.

In the case of CCGCCUAACACUGCCAAUGUCGGUCCCAAGCCCGGAUAAAAGUGGAGGGGGCCG [C20U G53C], the self-cleavage came out at 0.09.

For CCGCCUAACACUGCCAAUGUCGGUCCCAAGCCCGGAUAAAAGUGGAGGGGGCUG [C20U G53U], the self-cleavage came out at 0.38. In the case of CCGCCUAACACUGCCAAUGUCGGUCCCAAGCCCGGAUAAAAGUGGAGGGGGCAG [C20U G53A], the self-cleavage is 0.75.

With CCGCCUAACACUGCCAAUGUCGGUCCCAAGCCCGGAUAAAAGUGGAGGUGGCGG [C20U G49U], the self-cleavage stood at 0.13. Regarding CCGCCUAACACUGCCAAUGUCGGUCCCAAGCCCGGAUAAAAGUGGAGGCGGCGG [C20U G49C], the self-cleavage is 0.11. CCGCCUAACACUGCCAAUGUCGGUCCCAAGCCCGGAUAAAAGUGGAGGAGGCGG [C20U G49A]: the self-cleavage came out at 0.16.

Regarding CCGCCUAACACUGCCAAUGUCGGUCCCAAGCCCGGAAAAAAGUGGAGGGGGCGG [C20U U37A], the self-cleavage was found to be 0.96. The value for CCGCCUAACACUGCCAAUGUCGGUCCCAAGCCCGGACAAAAGUGGAGGGGGCGG [C20U U37C] was 1.02; that for CCGCCUAACACUGCCAAUGUCGGUCCCAAGCCCGGAGAAAAGUGGAGGGGGCGG [C20U U37G] was 1.04. As to CCGCCUAACACUUCCAAUGUCGGUCCCAAGCCCGGAUAAAAGUGGAGGGGGCGG [C20U G13U], the self-cleavage is 0.04.

With CCGCCUAACACUGCCAAUGCAAGUCCCAAGCCCGGAUAAAAGUGGAGGGGGCGG [C21A G22A], the self-cleavage came out at 0.11. The value for CCGCCUAACACUGCCAAUGCACGUCCCAAGCCCGGAUAAAAGUGGAGGGGGCGG [C21A G22C] was 0.07. As to CCGCCUAACACUGCCAAUAUCGGUCCCAAGCCCGGAUAAAAGUGGAGGGGGCGG [C20U G19A], the self-cleavage worked out at 0.9. Regarding CCGCCUAACACUGCCAAUCUCGGUCCCAAGCCCGGAUAAAAGUGGAGGGGGCGG [C20U G19C], the self-cleavage amounted to 0.18. For CCGCCUAACACUGCCAAUUUCGGUCCCAAGCCCGGAUAAAAGUGGAGGGGGCGG [C20U G19U], the self-cleavage amounted to 0.65.
